Results reported in publication PMC4711262 (Journal of thrombosis and haemostasis : JTH, 2011).
Values belong to the compound of their own block, whether it stands above or below them. Residues, ends and D or L forms follow the SMILES beside them. *: point of attachment. AMC = Cc1cc(=O)oc2cc(N*)ccc12; Cbz = O=C(OCc1ccccc1)*

Columns and labels:
[1] = target: T1, APCE/FAP (Homo sapiens, UniProt Q12884); assay: Enzyme assay with fluorogenic substrate, APCE/FAP; type: biochemical; settings: 10 μM inhibitor
T1 sequence (Q12884 24-760 limits assumed): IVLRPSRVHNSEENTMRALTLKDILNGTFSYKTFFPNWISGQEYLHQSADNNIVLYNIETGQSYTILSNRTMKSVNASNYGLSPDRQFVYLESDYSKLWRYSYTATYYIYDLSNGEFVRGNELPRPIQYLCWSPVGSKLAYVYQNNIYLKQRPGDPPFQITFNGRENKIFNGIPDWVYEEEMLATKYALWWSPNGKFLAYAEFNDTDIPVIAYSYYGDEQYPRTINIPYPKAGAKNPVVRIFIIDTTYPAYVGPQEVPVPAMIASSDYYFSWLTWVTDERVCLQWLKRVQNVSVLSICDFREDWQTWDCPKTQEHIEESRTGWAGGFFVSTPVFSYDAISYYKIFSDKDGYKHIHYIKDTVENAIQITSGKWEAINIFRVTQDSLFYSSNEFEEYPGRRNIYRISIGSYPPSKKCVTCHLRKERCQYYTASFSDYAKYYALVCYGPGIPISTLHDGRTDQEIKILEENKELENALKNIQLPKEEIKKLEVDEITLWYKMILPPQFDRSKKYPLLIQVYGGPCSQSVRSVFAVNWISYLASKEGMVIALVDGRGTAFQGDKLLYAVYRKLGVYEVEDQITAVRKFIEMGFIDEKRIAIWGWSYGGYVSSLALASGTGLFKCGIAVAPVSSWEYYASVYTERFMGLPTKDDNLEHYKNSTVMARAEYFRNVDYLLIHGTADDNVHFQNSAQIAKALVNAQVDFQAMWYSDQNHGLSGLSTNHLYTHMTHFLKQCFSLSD

[2] = target: T2, DPPIV (Homo sapiens, UniProt P27487); assay: Enzyme assay with fluorogenic substrate, DPPIV; type: biochemical
[3] = target: T3, POP (Homo sapiens, UniProt P48147); assay: Enzyme assay with fluorogenic substrate, POP; type: biochemical; settings: 100 nM inhibitor; in buffer
T3 sequence (P48147 1-710): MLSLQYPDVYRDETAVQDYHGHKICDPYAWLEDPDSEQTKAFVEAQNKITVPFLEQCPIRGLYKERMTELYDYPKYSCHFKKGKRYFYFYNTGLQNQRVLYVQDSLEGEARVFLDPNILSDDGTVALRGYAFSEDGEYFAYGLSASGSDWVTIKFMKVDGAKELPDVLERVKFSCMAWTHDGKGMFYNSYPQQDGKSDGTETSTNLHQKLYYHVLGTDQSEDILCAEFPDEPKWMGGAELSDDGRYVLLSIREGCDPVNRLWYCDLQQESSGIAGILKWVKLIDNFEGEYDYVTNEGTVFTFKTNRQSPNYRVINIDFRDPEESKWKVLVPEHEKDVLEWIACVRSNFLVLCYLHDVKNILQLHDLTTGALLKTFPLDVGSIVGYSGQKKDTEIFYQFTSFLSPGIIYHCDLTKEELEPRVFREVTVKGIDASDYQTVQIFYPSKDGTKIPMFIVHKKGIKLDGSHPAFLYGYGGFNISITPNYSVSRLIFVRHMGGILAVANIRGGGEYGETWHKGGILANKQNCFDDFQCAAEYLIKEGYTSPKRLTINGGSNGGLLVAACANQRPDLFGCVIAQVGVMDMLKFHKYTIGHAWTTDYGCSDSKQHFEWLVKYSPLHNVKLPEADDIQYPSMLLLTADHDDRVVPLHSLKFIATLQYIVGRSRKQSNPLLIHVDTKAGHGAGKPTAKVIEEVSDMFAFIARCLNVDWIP

[4] = test system: APCE and POP; type: biochemical, human; settings: non-POP-supplemented plasma; 10 μM inhibitor; 100 μM substrate
In short: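 Pooled plasma from four donors, with or without 0.05 μg added POP, was assayed with 10 μM inhibitor or no inhibitor. Cleavage was compared with uninhibited plasma. Values are mean ± SD of three experiments.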

[5] = pH 7.8; cited from earlier work
[6] = target: T2, DPPIV; settings: cited from earlier work
[7] = target: T3, POP; settings: cited from earlier work

T2 sequence (P27487 whole entry, species assumed): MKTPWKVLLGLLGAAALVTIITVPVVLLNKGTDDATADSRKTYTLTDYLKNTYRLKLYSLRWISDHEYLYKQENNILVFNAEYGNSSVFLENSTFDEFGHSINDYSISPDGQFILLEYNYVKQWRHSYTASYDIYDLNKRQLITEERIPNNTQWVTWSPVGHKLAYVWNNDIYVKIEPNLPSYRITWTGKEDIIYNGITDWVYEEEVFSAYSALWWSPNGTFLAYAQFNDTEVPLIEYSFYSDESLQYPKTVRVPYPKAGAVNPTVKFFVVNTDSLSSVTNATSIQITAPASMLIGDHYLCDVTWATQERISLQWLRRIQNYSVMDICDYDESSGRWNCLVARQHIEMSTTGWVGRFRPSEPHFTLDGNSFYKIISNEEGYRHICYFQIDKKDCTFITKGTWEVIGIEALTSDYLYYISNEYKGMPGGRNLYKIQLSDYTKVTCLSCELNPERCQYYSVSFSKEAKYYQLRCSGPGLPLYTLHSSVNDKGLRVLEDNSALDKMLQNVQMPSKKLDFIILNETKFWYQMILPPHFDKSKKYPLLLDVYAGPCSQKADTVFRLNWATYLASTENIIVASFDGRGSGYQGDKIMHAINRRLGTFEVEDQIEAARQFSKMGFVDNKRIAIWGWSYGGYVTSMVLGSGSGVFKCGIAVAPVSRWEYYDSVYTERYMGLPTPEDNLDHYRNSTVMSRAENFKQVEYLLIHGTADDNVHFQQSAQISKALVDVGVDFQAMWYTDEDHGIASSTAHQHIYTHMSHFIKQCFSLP

inhibitory activity towards APCE/FAP [1]: no inhibitory activity
inhibitory activity towards DPPIV ([2]; 10 μM inhibitor): no inhibitory activity
inhibition of POP [3]: total inhibition
Compound: acetyl-KLR-L-boroPro
inhibition of MEPLGRQLTSGP-AMC cleavage in plasma [4]: not inhibited

Compound: CC(C)[C@H](N)C(=O)N1CCC[C@H]1B(O)O [Val-boroPro]
stability of inhibitory activity in aqueous media [5]: rapidly loses inhibitory activity

DPPIV selectivity ([2]; Ki(app) (DPPIV)/Ki(app) (APCE/FAP)): 19
Compound: CC(=O)N[C@@H](CCCNC(=N)N)C(=O)NCC(=O)NCC(=O)N1CCC[C@H]1B(O)O [Inhibitor no. 2, Ac-Arg-Gly-Gly-L-boroPro]

Compound: Cc1cc(=O)oc2cc(NC(=O)[C@@H]3CCCN3C(=O)CNC(=O)OCc3ccccc3)ccc12 [Z-GP-AMC, benzyloxycarbonyl (Z)-GP-AMC] (Cbz-Gly-Pro-{AMC})
cleavage by DPPIV [6]: not cleaved

Compound: Cc1cc(=O)oc2cc(NC(=O)[C@@H]3CCCN3C(=O)CN)ccc12 [GP-AMC] (H-Gly-Pro-{AMC})
cleavage by POP [7]: not cleaved
